Reference: ChEMBL document CHEMBL1125033, “Structure-activity relationship of antiestrogens. Phenolic analogues of 2,3-diaryl-2H-1-benzopyrans” (J Med Chem, 1990)

Assays:
[1] = molecular target: T1, Estrogen receptor (Rattus norvegicus) (UniProt P06211+Q62986)
[2] = molecular target: T1, Estrogen receptor (Rattus norvegicus); test: Relative binding affinity against estrogen receptor(ER); type: protein assay
Method in brief: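 Uterine cytosol from immature rats primed s.c. with 0.1 μg E₂ 24 h before sacrifice, one uterine equivalent per mL TEA buffer (pH 7.4, 7% DMF). Incubated 18-20 h at 4 °C with ³H-E₂ (5 × 10⁻⁹ M) and competitor at 10⁻⁴–10⁻⁹ M, in triplicate. Charcoal-dextran separation for 20 min, then scintillation counting.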

[3] = test system: Anti-estrogen binding site (AEBS) (Rattus norvegicus); test: Relative binding affinity against Antiestrogen binding site(AEBS)
[4] = molecular target: T1, Estrogen receptor (Rattus norvegicus); remark: listed apart in the source

SMILES: Oc1ccc(C2=Cc3ccccc3OC2c2ccc(OCCN3CCCCC3)cc2)cc1 (stereo not given)
- Mean weight [1]: 10.4 mg
- relative binding affinity (RBA) [2]: 4.2
- relative binding affinity (RBA) [3]: 14
- Mean weight [4]: 11.6 mg

SMILES: Oc1ccc2c(c1)OC(c1ccc(OCCN3CCCCC3)cc1)C(c1ccccc1)=C2 (stereo not given)
- Mean weight [1]: 15.2 mg
- relative binding affinity (RBA) [2]: 9.5
- relative binding affinity (RBA) [3]: 13
- Mean weight [4]: 21.2 mg

SMILES: Oc1ccc(C2=Cc3ccc(O)cc3OC2c2ccc(OCCN3CCCCC3)cc2)cc1 (stereo not given)
- Mean weight [1]: 10.6 mg
- relative binding affinity (RBA) [2]: 49
- relative binding affinity (RBA) [3]: 2.2
- Mean weight [4]: 12.4 mg

SMILES: COc1ccc2c(c1)OC(c1ccc(OCCN3CCCCC3)cc1)C(c1ccccc1)=C2 (stereo not given)
- Mean weight [1]: 22.6 mg
- relative binding affinity (RBA) [2]: 0.02
- relative binding affinity (RBA) [3]: 21
- Mean weight [4]: 43.1 mg

SMILES: O=C(c1ccc(OCCN2CCCC2)cc1)c1c(-c2ccc(O)cc2)sc2cc(O)ccc12
- Mean weight [1]: 25.5 mg
- relative binding affinity (RBA) [2]: 93
- relative binding affinity (RBA) [3]: 6.5
- Mean weight [4]: 25.6 mg

SMILES: Oc1ccc(C2=Cc3ccc(O)cc3OC2c2ccc(O)cc2)cc1 (stereo not given)
- Mean weight [1]: 14.2 mg
- relative binding affinity (RBA) [2]: 2.2
- Mean weight [4]: 44.2 mg

SMILES: COc1ccc(C2=C(C(=O)c3ccc(OCCN4CCCC4)cc3)c3ccccc3CC2)cc1
- Mean weight [1]: 18.6 mg
- relative binding affinity (RBA) [2]: 8
- relative binding affinity (RBA) [3]: 25
- Mean weight [4]: 29.1 mg

SMILES: C1=C(c2ccccc2)C(c2ccc(OCCN3CCCCC3)cc2)Oc2ccccc21 (stereo not given)
- Mean weight [1]: 15.3 mg
- relative binding affinity (RBA) [3]: 225
- Mean weight [4]: 18.6 mg
